Results pooled from the literature.
Compare with care: the assays were run in different laboratories.
Organism: Staphylococcus aureus
Effect on: microbial growth

C=CCn1c(-c2ccc(Cl)cc2)nc2ccccc21
MIC (broth dilution; ATCC29213 MSSA): 64 µg/mL

O=C(O)CN1C(=O)/C(=C/c2c3ccccc3c(-c3ccc(N(c4ccccc4)c4ccccc4)cc3)c3ccccc23)NC1=S
MIC (broth dilution; ATCC6538): > 1000 µg/mL

C/N=C(/NC)c1ccc(NC(=O)/C=C/c2ccc(/C=C/C(=O)Nc3ccc(/C(=N\C)NC)cc3)cc2)cc1
MIC: 2 µg/mL

CN(C)[C@@H]1C(O)=C(C(N)=O)C(=O)[C@@]2(O)C(O)=C3C(=O)c4c(O)cccc4[C@@](C)(O)[C@H]3C[C@@H]12
MIC (NCTC8325): 0.5 µM

C/C=C(\C)c1cc(OC(=O)c2c(O)c(C)c(O)c(Cl)c2/C(C)=C/C)c(C)c(O)c1C(=O)O
MIC (broth dilution; 745524): 32 µg/mL

CC(C)Oc1c(NC(=O)c2ccc(NC(=O)[C@H](CC(N)=O)NC(=O)c3ccc(NC(=O)c4ccc(C#N)s4)cc3)cc2)ccc(C(=O)Nc2ccc(C(=O)O)cc2)c1O
MIC (ATCC29213): 0.25 µg/mL

CNC(=O)c1nn(C)c2c1C(C)(C)Cc1cnc(Nc3ccc(N4CCN(C)CC4)cc3)nc1-2
MIC (NCTC8325): > 30 µM

Cc1nc(O)n2ncc(Cl)c2n1
MIC: > 128 µg/mL

C/C=C(\C)c1cc(O)c(C)c(OC(=O)c2c(C)cc(O)c(Cl)c2O)c1
MIC (broth dilution; 16339): 16 µg/mL

CCCCCCC#Cc1cncc(-c2nnc(SCc3ccc(Cl)cc3)n2C)c1
MIC (MRSA; drug-resistant strain): ≥ 20 µg/mL

Cc1ccc2nc(-c3ccc(Cl)c(Cl)c3)[nH]c2c1
MIC (broth dilution; ATCC29213 MSSA): 16 µg/mL

CN[C@H](CC(C)C)C(=O)N[C@H]1C(=O)N[C@@H](CC(N)=O)C(=O)N[C@H]2C(=O)N[C@H]3C(=O)N[C@H](C(=O)N[C@H](C(=O)O)c4cc(O)cc(O)c4-c4cc3ccc4O)[C@H](O)c3ccc(c(Cl)c3)Oc3cc2cc(c3O[C@@H]2O[C@H](CO)[C@@H](O)[C@H](O)[C@H]2O[C@H]2C[C@](C)(N)[C@H](O)[C@H](C)O2)Oc2ccc(cc2Cl)[C@H]1O
MIC (broth dilution; ATCC25923): 0.98 µg/mL

CC(C)Oc1c(NC(=O)c2ccc(NC(=O)[C@H](CC(N)=O)NC(=O)c3ccc(-c4nn[nH]c4-c4ccc(C#N)cc4)cc3)cc2)ccc(C(=O)Nc2ccc(C(=O)O)cc2)c1O
MIC (ATCC29213): > 64 µg/mL

CSc1ccc(-c2nc3ccccc3[nH]2)cc1
MIC (broth dilution; ATCC29213 MSSA): 16 µg/mL

CN(C[C@@H]1COCCO1)S(=O)(=O)Nc1ccc2ccc3ncc(-c4cnn(C)c4)cc3c(=O)c2c1
MIC (NCTC8325): 30 µM

COc1c(C)c(OS(=O)(=O)c2ccc3ccccc3c2)c(C)c(O)c1C(=O)/C=C/c1ccccc1
MIC (broth dilution; ATCC25923): 2500 µg/mL

O=C1C=CC(=O)c2c1ccc1c2[nH]c2ccccc21
MIC (ATCC29213): 4 µg/mL

CC1(C)S[C@@H]2[C@H](NC(=O)[C@H](N)c3ccccc3)C(=O)N2[C@H]1C(=O)O
MIC (broth dilution): 0.02 µg/mL

O=C1NC(=S)N/C1=C\c1ccc(-c2ccc(N(c3ccccc3)c3ccccc3)cc2)c2ccccc12
MIC (broth dilution; ATCC6538): > 1000 µg/mL

CC(C)Oc1c(NC(=O)c2ccc(NC(=O)[C@H](CC(N)=O)NC(=O)c3ccc(NC(=O)c4ccc([N+](=O)[O-])c(OC(C)C)c4O)cc3)cc2)ccc(C(=O)Nc2ccc(C(=O)O)cc2)c1O
MIC (ATCC29213): > 64 µg/mL

COc1ccc(C(=O)O)cc1NC(=O)/C=C/c1ccc(-c2ccccc2C)cc1
MIC: 64 µg/mL

O=C(Nc1cccc(NC(=O)Nc2ccc(Cl)c(C(F)(F)F)c2)c1)Nc1ccc(Cl)c(C(F)(F)F)c1
MIC (NCTC8325; 24 h): 1 µM

Oc1cccc(-c2nc3ccccc3[nH]2)c1
MIC (broth dilution; ATCC29213 MSSA): 64 µg/mL

CC1=NN(CNc2ccccc2[N+](=O)[O-])C(=O)C1=NNn1c(-c2ccccc2)nc2ccccc2c1=O
MIC (broth dilution; 24 h): 50.4 µM

COc1c(C)c(OC(=O)c2ccc(C)cc2)c(C)c(O)c1C(=O)/C=C/c1ccccc1
MIC (broth dilution; ATCC25923): 5000 µg/mL

CN1CCC(CNc2ccc3ncc(-c4cccc(OC(F)(F)F)c4)n3n2)CC1
MIC (NCTC8325): > 30 µM

Cc1ccc(C)n1-c1ccc(-c2nnc(-c3ccc(N(C)C)cc3)[nH]2)cc1
MIC (broth dilution; ATCC11632; 18 h): 8 µg/mL

CC[C@H]1OC(=O)[C@H](C)[C@@H](O[C@H]2C[C@@](C)(OC)[C@@H](O)[C@H](C)O2)[C@H](C)[C@@H](O[C@@H]2O[C@H](C)C[C@H](N(C)C)[C@H]2O)[C@](C)(O)C[C@@H](C)C(=O)[C@H](C)[C@@H](O)[C@]1(C)O
MIC (broth dilution; 25923): 0.59 µM

CC(C)Oc1c(NC(=O)c2ccc(NC(=O)[C@H](CC(N)=O)NC(=O)c3ccc(NC(=O)C(C)Oc4ccccc4)cc3)cc2)ccc(C(=O)Nc2ccc(C(=O)O)cc2)c1O (stereo partly drawn)
MIC (ATCC29213): > 64 µg/mL

C[n+]1c(/C=C/c2c[nH]c3ccccc23)cc(/C=C2\Sc3ccccc3N2CCCN2CCCC2)c2ccccc21.[I-]
MIC (broth dilution; ATCCBAA44): 4 µg/mL

C/C=C(\C)c1cc(O)c(C)c(OC(=O)c2c(C)c(Cl)c(O)c(Cl)c2O)c1
MIC (broth dilution; MRSA): 4 µg/mL

Fc1cc(-c2cccc3ncc(-c4cnn(C5CCNCC5)c4)nc23)cc(F)c1CN1CCOCC1
MIC (NCTC8325): > 30 µM

O=C1NC(=S)N/C1=C\c1c2ccccc2c(-c2ccc(N(c3ccccc3)c3ccccc3)cc2)c2ccccc12
MIC (broth dilution; ATCC25923): > 1000 µg/mL

C[C@@H](O)[C@H]1C(=O)N2C(C(=O)O)=C(S[C@@H]3CN[C@H](C(=O)N(C)C)C3)[C@H](C)[C@H]12
MIC (broth dilution; ATCC29213): 32 µg/mL

O=C(CCCCCC[P+](c1ccccc1)(c1ccccc1)c1ccccc1)Nc1cc(O)c(O)c(O)c1.[Br-]
MIC (broth dilution; ATCC43300 MRSA; 18 h): 32 µg/mL

CC1COc2c(N3CCN(C)CC3)c(F)cc3c(=O)c(C(=O)O)cn1c23 (stereo not drawn)
MIC (NCTC8325): 0.5 to 2 µM

Fc1ccc(NCc2ccc(Oc3ccccn3)cc2)cc1
MIC: 1.8 µg/mL

c1ccc2[nH]c(-c3ccc4c(c3)OCO4)nc2c1
MIC (broth dilution; ATCC29213 MSSA): 128 µg/mL

CC1(C)S[C@@H]2[C@H](NC(=O)COc3ccccc3)C(=O)N2[C@H]1C(=O)O
MIC (MRSA; 18 h): > 128 µg/mL

Cc1cc(/C=C2\Sc3ccccc3N2CCCN2CCC(C)CC2)c2ccccc2[n+]1C.[I-]
MIC (broth dilution; ATCCBAA44): 1 µg/mL

Cc1ccc2nc(-c3ccc(F)cc3)n(Cc3ccccc3)c2c1
MIC (broth dilution; ATCC29213 MSSA): 64 µg/mL

CC(=O)Nc1nc(C)c(-c2ccc(Cl)c(S(=O)(=O)NCCO)c2)s1
MIC (NCTC8325): > 30 µM
